Experimental findings from ChEMBL document CHEMBL1138614, “Synthesis and antibacterial activities of novel oxazolidinones having spiro[2,4]heptane moieties” (2009) are described below.

Assay type in all cases: functional
Assay [1] relates to Enterococcus. Put plainly: Antibacterial activity against vancomycin-resistant Enterococcus 6 after 18 to 20 hrs by agar dilution method. The gist of the method:
(§1)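 Agar dilution MIC on test agar. Bacteria grown overnight in tryptosoy broth, diluted in the same broth to about 10⁶ cells/mL, then applied with an inoculating device onto agar holding serial twofold dilutions of compound. Plates incubated at 37 °C for 18–20 h. MIC taken as the lowest concentration visibly inhibiting growth, in µg/ml.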
(In general: In agar dilution, organisms are placed on agar that contains the substance at set levels.)

In assay [2] the test system is Enterococcus faecium. As to the kind of experiment: Antibacterial activity against Enterococcus faecium C803 after 18 to 20 hrs by agar dilution method. The essentials:
as §1

Another assay deals with Streptococcus agalactiae. As to the kind of experiment: Antibacterial activity against Streptococcus agalactiae ATCC 2901 after 18 to 20 hrs by agar dilution method. The essentials: (§2)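 Agar dilution: bacteria grown overnight in tryptosoy broth and diluted in the same broth to about 10⁶ cells/mL. A multipoint inoculating device spotted them onto test agar carrying serial twofold dilutions of compound. Plates were held at 37 °C for 18–20 h. MIC (µg/ml) was read as the lowest concentration giving visible inhibition of growth.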

The next assay relates to Streptococcus pneumoniae. Put plainly: Antibacterial activity against Streptococcus pneumoniae C402 after 18 to 20 hrs by agar dilution method. The essentials: as §2
For assay [3], the system named is Enterococcus. As to the kind of experiment: Antibacterial activity against vancomycin-resistant Enterococcus 2 after 18 to 20 hrs by agar dilution method. The essentials:
as §1

A further assay relates to Streptococcus pyogenes. As to the kind of experiment: Antibacterial activity against Streptococcus pyogenes ATCC 8736 after 18 to 20 hrs by agar dilution method. The essentials: as §2
The test system of assay [4] is Enterococcus faecalis. As to the kind of experiment: Antibacterial activity against vancomycin-resistant Enterococcus faecalis after 18 to 20 hrs by agar dilution method. The essentials:
as §1

Assay [5] relates to Enterococcus. As to the kind of experiment: Antibacterial activity against vancomycin-resistant Enterococcus 3 after 18 to 20 hrs by agar dilution method. The essentials: as §1
The next assay relates to Staphylococcus. As to the kind of experiment: Antibacterial activity against Coagulase negative Staphylococcus after 18 to 20 hrs by agar dilution method. The essentials: as §2
The test system of assay [6] is Enterococcus faecium. Put plainly: Antibacterial activity against vancomycin-resistant Enterococcus faecium after 18 to 20 hrs by agar dilution method. The essentials:
as §1

In assay [7] the test system is Staphylococcus aureus. As to the kind of experiment: Antibacterial activity against methicillin-resistant Staphylococcus aureus after 18 to 20 hrs by agar dilution method. The essentials: as §1
The test system of assay [8] is Enterococcus. Put plainly: Antibacterial activity against vancomycin-resistant Enterococcus 1 after 18 to 20 hrs by agar dilution method. The gist of the method: as §1
In the next assay the test system is Haemophilus influenzae. As to the kind of experiment: Antibacterial activity against Haemophilus influenzae after 18 to 20 hrs by agar dilution method. The gist of the method:
as §2

Assay [9] deals with Enterococcus faecalis. Put plainly: Antibacterial activity against Enterococcus faecalis C474 after 18 to 20 hrs by agar dilution method. The essentials:
as §2

The subject of assay [10] is Enterococcus. As to the kind of experiment: Antibacterial activity against vancomycin-resistant Enterococcus 4 after 18 to 20 hrs by agar dilution method. The essentials:
as §1

Assay [11] deals with Enterococcus. As to the kind of experiment: Antibacterial activity against vancomycin-resistant Enterococcus 5 after 18 to 20 hrs by agar dilution method. The gist of the method: as §1
Assay [12] relates to Staphylococcus aureus. As to the kind of experiment: Antibacterial activity against Staphylococcus aureus C463 after 18 to 20 hrs by agar dilution method. The essentials:
as §1

Each structure is given as a SMILES string. ≈ marks a conversion by molar mass, not a printed value.

Consider `CC(=O)NC[C@H]1CN(c2ccc(N3C/C(=N\N)C4(CC4)C3)c(F)c2)C(=O)O1`, for which the MIC in the assay on Enterococcus [1] was 25 µg/mL (≈ 66.6 µM); against Enterococcus faecium [2] it was 25 µg/mL (≈ 66.6 µM); against Streptococcus agalactiae, 25 µg/mL (≈ 66.6 µM); against Streptococcus pneumoniae, 25 µg/mL (≈ 66.6 µM); against Enterococcus [3] it was 25 µg/mL (≈ 66.6 µM); with Streptococcus pyogenes, 12.5 µg/mL (≈ 33.3 µM). Besides, the MIC was 50 µg/mL (≈ 133 µM) in the assay with Enterococcus faecalis [4]; 12.5 µg/mL (≈ 33.3 µM) against Enterococcus [5]; 12.5 µg/mL (≈ 33.3 µM) with Staphylococcus; 25 µg/mL (≈ 66.6 µM) in the assay with Enterococcus faecium [6]; 25 µg/mL (≈ 66.6 µM) in the assay with Staphylococcus aureus [7]; 12.5 µg/mL (≈ 33.3 µM) against Enterococcus [8]. The MIC in the assay with Haemophilus influenzae stood at 25 µg/mL (≈ 66.6 µM); with Enterococcus faecalis [9], 25 µg/mL (≈ 66.6 µM); against Enterococcus [10], 25 µg/mL (≈ 66.6 µM); against Enterococcus [11], 12.5 µg/mL (≈ 33.3 µM); in the assay on Staphylococcus aureus [12], 25 µg/mL (≈ 66.6 µM).

On to `CCO/N=C1\CN(c2ccc(N3C[C@H](CNC(C)=O)OC3=O)cc2F)CC12CC2`, for which the MIC stood at 6.25 µg/mL (≈ 15.5 µM) with Enterococcus [1]; 12.5 µg/mL (≈ 30.9 µM) in the assay on Enterococcus faecium [2]; 12.5 µg/mL (≈ 30.9 µM) in the assay on Streptococcus agalactiae; 12.5 µg/mL (≈ 30.9 µM) against Streptococcus pneumoniae; 6.25 µg/mL (≈ 15.5 µM) with Enterococcus [3]; 12.5 µg/mL (≈ 30.9 µM) with Streptococcus pyogenes. For the same compound, the MIC in the assay on Enterococcus faecalis [4] came out at 12.5 µg/mL (≈ 30.9 µM); in the assay on Enterococcus [5], 6.25 µg/mL (≈ 15.5 µM); in the assay with Staphylococcus, 12.5 µg/mL (≈ 30.9 µM); against Enterococcus faecium [6] it was 12.5 µg/mL (≈ 30.9 µM); with Staphylococcus aureus [7], 12.5 µg/mL (≈ 30.9 µM); in the assay with Enterococcus [8] it was 12.5 µg/mL (≈ 30.9 µM). The MIC worked out at 12.5 µg/mL (≈ 30.9 µM) with Haemophilus influenzae; 25 µg/mL (≈ 61.8 µM) with Enterococcus faecalis [9]; 12.5 µg/mL (≈ 30.9 µM) against Enterococcus [10]; 6.25 µg/mL (≈ 15.5 µM) with Enterococcus [11]; 12.5 µg/mL (≈ 30.9 µM) against Staphylococcus aureus [12].

Regarding `CC(=O)NC[C@H]1CN(c2ccc(N3CC(=O)C4(CC4)C3)c(F)c2)C(=O)O1`, the MIC against Enterococcus [1] was found to be 1.56 µg/mL (≈ 4.32 µM); with Enterococcus faecium [2] it was 1.56 µg/mL (≈ 4.32 µM); in the assay on Streptococcus agalactiae, 1.56 µg/mL (≈ 4.32 µM); in the assay with Streptococcus pneumoniae, 0.78 µg/mL (≈ 2.16 µM); against Enterococcus [3] it was 1.56 µg/mL (≈ 4.32 µM); with Streptococcus pyogenes, 3.12 µg/mL (≈ 8.63 µM). Also, the MIC is 1.56 µg/mL (≈ 4.32 µM) in the assay on Enterococcus faecalis [4]; 1.56 µg/mL (≈ 4.32 µM) against Enterococcus [5]; 3.12 µg/mL (≈ 8.63 µM) with Staphylococcus; 1.56 µg/mL (≈ 4.32 µM) against Enterococcus faecium [6]; 3.12 µg/mL (≈ 8.63 µM) against Staphylococcus aureus [7]; 3.12 µg/mL (≈ 8.63 µM) in the assay on Enterococcus [8]. The MIC worked out at 1.56 µg/mL (≈ 4.32 µM) with Haemophilus influenzae; 6.25 µg/mL (≈ 17.3 µM) against Enterococcus faecalis [9]; 3.12 µg/mL (≈ 8.63 µM) in the assay with Enterococcus [10]; 3.12 µg/mL (≈ 8.63 µM) in the assay on Enterococcus [11]; 3.12 µg/mL (≈ 8.63 µM) against Staphylococcus aureus [12].

Take `CO/N=C1\CN(c2ccc(N3C[C@H](CNC(C)=O)OC3=O)cc2F)CC12CC2`: the MIC with Enterococcus [1] came out at 6.25 µg/mL (≈ 16 µM); in the assay with Enterococcus faecium [2] it was 6.25 µg/mL (≈ 16 µM); against Streptococcus agalactiae, 6.25 µg/mL (≈ 16 µM); with Streptococcus pneumoniae it was 3.12 µg/mL (≈ 7.99 µM); in the assay with Enterococcus [3] it was 3.12 µg/mL (≈ 7.99 µM); against Streptococcus pyogenes, 6.25 µg/mL (≈ 16 µM). For the same compound, the MIC in the assay with Enterococcus faecalis [4] amounted to 6.25 µg/mL (≈ 16 µM); against Enterococcus [5] it was 6.25 µg/mL (≈ 16 µM); against Staphylococcus, 12.5 µg/mL (≈ 32 µM); in the assay on Enterococcus faecium [6], 6.25 µg/mL (≈ 16 µM); with Staphylococcus aureus [7], 6.25 µg/mL (≈ 16 µM); against Enterococcus [8] it was 6.25 µg/mL (≈ 16 µM). Moreover, the MIC against Haemophilus influenzae amounted to 6.25 µg/mL (≈ 16 µM); against Enterococcus faecalis [9], 12.5 µg/mL (≈ 32 µM); in the assay with Enterococcus [10] it was 6.25 µg/mL (≈ 16 µM); with Enterococcus [11], 6.25 µg/mL (≈ 16 µM); in the assay on Staphylococcus aureus [12], 6.25 µg/mL (≈ 16 µM).

With `CC(=O)NC[C@H]1CN(c2ccc(N3CCOCC3)c(F)c2)C(=O)O1` [LINEZOLID], the MIC against Enterococcus [1] stood at 1.56 µg/mL (≈ 4.62 µM); with Enterococcus faecium [2] it was 1.56 µg/mL (≈ 4.62 µM); in the assay with Streptococcus agalactiae, 1.56 µg/mL (≈ 4.62 µM); against Streptococcus pneumoniae, 0.78 µg/mL (≈ 2.31 µM); in the assay with Enterococcus [3], 1.56 µg/mL (≈ 4.62 µM); in the assay with Streptococcus pyogenes it was 1.56 µg/mL (≈ 4.62 µM). The MIC stood at 1.56 µg/mL (≈ 4.62 µM) with Enterococcus faecalis [4]; 1.56 µg/mL (≈ 4.62 µM) in the assay with Enterococcus [5]; 3.12 µg/mL (≈ 9.25 µM) with Staphylococcus; 1.56 µg/mL (≈ 4.62 µM) against Enterococcus faecium [6]; 1.56 µg/mL (≈ 4.62 µM) against Staphylococcus aureus [7]; 1.56 µg/mL (≈ 4.62 µM) in the assay on Enterococcus [8]. Further, the MIC in the assay on Haemophilus influenzae is 1.56 µg/mL (≈ 4.62 µM); in the assay on Enterococcus faecalis [9], 1.56 µg/mL (≈ 4.62 µM); against Enterococcus [10], 1.56 µg/mL (≈ 4.62 µM); with Enterococcus [11], 1.56 µg/mL (≈ 4.62 µM); against Staphylococcus aureus [12], 3.12 µg/mL (≈ 9.25 µM).
